Measurements as given in ChEMBL document CHEMBL4400507, “Discovery of Novel Transient Receptor Potential Vanilloid 4 (TRPV4) Agonists as Regulators of Chondrogenic Differentiation: Identification of Quinazolin-4(3 H)-ones and in Vivo Studies on a Surgically Induced Rat Model of Osteoarthritis” (J Med Chem, 2019).
Values after ≈ are worked out from the molar mass of the structure shown. Active and inactive are the calls of the source. The rule behind the calls is not given here.

What was measured:
[1] = target: T1, Transient receptor potential cation channel subfamily V member 4 (Homo sapiens, UniProt Q9HBA0); test: Agonist activity at recombinant human TRPV4 expressed in […] cells at 10 uM by SOX9 luciferase reporter gene assay; type: cell-based
How it was run: (§1)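 ATDC5 cells stably carrying a SOX9 reporter gene construct and human TRPV4 (pcDNA3.1) were seeded at 2.0 × 10^4 cells/well and treated with compound. Luciferase luminescence was measured the next day.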

[2] = target: Transient receptor potential cation channel subfamily V member 1 (Homo sapiens) (UniProt Q8NER1); test: Agonist activity at human TRPV1 assessed as increase in intracellular calcium level at 10 uM relative to control; type: cell-based
[3] = Solubility of the compound in saline; type: physicochemical
[4] = target: T1, Transient receptor potential cation channel subfamily V member 4; test: Agonist activity at recombinant human TRPV4 expressed in […] cells by SOX9 luciferase reporter gene assay; type: cell-based; how it was run: as §1
[5] = target: T1, Transient receptor potential cation channel subfamily V member 4; test: Agonist activity at recombinant human TRPV4 expressed in HEK293 cells assessed as increase in intracellular calcium level after 30 mins by Fura-2 AM/Pluronic F-127 probe based fluorescence assay; type: cell-based
How it was run: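 HEK293 cells transiently expressing human TRPV4 were loaded with 5 µM Fura-2 AM plus 0.2% Pluronic F-127 for 30 min at 37 °C in HEPES buffer (pH 7.4, 1.8 mM CaCl2, 0.1% BSA). They were then washed and resuspended. Intracellular Ca2+ was read by Fura-2 ratio imaging (excitation 340/380 nm, emission 510 nm).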

[6] = Toxicity in Sprague-Dawley rat model of medial meniscal tear-induced osteoarthritis assessed as death at 5 to 10 uM administered intra-articularly into operated knee twice per week for 3 consecutive weeks and measured at week 4; details: in vivo, other
How it was run: (§2)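 Eight-week-old male SD rats, housed singly, had the medial meniscus cut. One week later they were grouped by body weight. The operated knee received 50 µL saline or 0, 5 or 10 µM solution intra-articularly twice weekly for 3 weeks, starting 1 week post-surgery. Deaths and systemic signs were checked by gross visual inspection, and final body weights were recorded. Rats were euthanized at week 4.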

[7] = Drug level in rat synovial fluid lavage dosed directly in to knee joints and measured within 30 mins by LC-MS method; type: ADME, organism-based; details: in vivo, other, 0.5 h
How it was run: (§3)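 Normal rats received an intra-articular knee injection. After euthanasia the joint was washed with saline and the synovial fluid lavage collected. Compound was quantified by LC-MS/MS and converted to joint concentration using the ratio of total protein in the lavage. Quantitation limits were 0.3–1 nmol/L.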

[8] = Toxicity in Sprague-Dawley rat model of medial meniscal tear-induced osteoarthritis assessed as effect on body weight at 5 to 10 uM administered intra-articularly into operated knee twice per week for 3 consecutive weeks and measured at week 4; details: in vivo, other; how it was run: as §2
[9] = Drug level in rat synovial fluid lavage dosed directly in to knee joints and measured after 30 mins by LC-MS method; type: ADME, organism-based; details: in vivo, other, 0.5 h; how it was run: as §3
[10] = Systemic toxicity in Sprague-Dawley rat model of medial meniscal tear-induced osteoarthritis at 5 to 10 uM administered intra-articularly into operated knee twice per week for 3 consecutive weeks and measured at week 4; details: in vivo, other; how it was run: as §2
HL-60 = test: Cytotoxicity against human HL60 cells assessed as reduction in cell viability; type: cell-based
How it was run: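 HL-60 cell viability measured with an ATP-based assay.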

[11] = Genotoxicity in Salmonella typhimurium by Ames test; type: toxicity; details: salmonella enterica subsp. enterica serovar typhimurium
Homo sapiens [12] = species on record: Homo sapiens; test: Induction of chondrogenesis in normal human articular chondrocytes at 62.5 nM preincubated for 30 mins followed by medium replacement and measured after 3 days by Alcian blue-staining based assay; type: functional, cell-based
How it was run: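 Normal human articular chondrocytes were stimulated with agonist for 30 min, then the medium was replaced. After 3 days' culture, cells were fixed in 95% methanol and stained overnight with 0.1% Alcian blue 8GS in 0.1 N HCl. Dye was extracted with 6 M guanidine-HCl for 2 h at room temperature and read at OD 600 nm.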

Rattus norvegicus [13] = test: Anti-osteoarthritis activity in Sprague-Dawley rat model of medial meniscal tear-induced osteoarthritis assessed as reduction in erosion of tibial plateau cartilage at 5 to 10 uM administered intra-articularly into operated knee twice per week for 3 consecutive weeks and measured at week 4; type: functional, organism-based
How it was run: (§4)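 Male Sprague-Dawley rats, 8 weeks old. Medial meniscus cut through to mimic a complete tear. One week after surgery, rats were grouped by body weight: sham, MT vehicle, 5 μM, 10 μM. 50 µL saline or drug was injected intra-articularly into the operated knee twice weekly for 3 weeks, and knees were harvested at week 4. Sections of 5 μm were stained with safranin-O/Fast Green, and damaged width on the medial tibial plateau was measured by micrometer. Analysis by Dunnett's test; n = 5–15 per group.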

Homo sapiens [14] = species on record: Homo sapiens; test: Induction of chondrogenesis in normal human articular chondrocytes at 62.5 to 1000 nM preincubated for 30 mins followed by medium replacement and measured after 3 days by Alcian blue-staining based assay; type: functional, cell-based
How it was run: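 Normal human articular chondrocytes were exposed to agonist for 30 min, then the medium was replaced and the cells cultured 3 days. They were fixed in 95% methanol and stained overnight with 0.1% Alcian blue in 0.1 N HCl. Dye was extracted with 6 M guanidine-HCl for 2 h at room temperature, and OD was read at 600 nm.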

Rattus norvegicus [15] = test: Induction of SOX9 mRNA expression in Sprague-Dawley rat model of medial meniscal tear-induced osteoarthritis at 5 to 10 uM administered intra-articularly into operated knee twice per week for 3 consecutive weeks measured after 21 days by RT-qPCR analysis; type: functional, organism-based
Rattus norvegicus [16] = test: Anti-osteoarthritis activity in Sprague-Dawley rat model of medial meniscal tear-induced osteoarthritis assessed as decrease in length of damage area at 5 to 10 uM administered intra-articularly into operated knee twice per week for 3 consecutive weeks and measured at week 4; type: functional, organism-based; how it was run: as §4
Rattus norvegicus [17] = test: Induction of aggrecan mRNA expression in Sprague-Dawley rat model of medial meniscal tear-induced osteoarthritis at 5 to 10 uM administered intra-articularly into operated knee twice per week for 3 consecutive weeks measured after 21 days by RT-qPCR analysis; type: functional, organism-based
Rattus norvegicus [18] = test: Bone anabolic effect in Sprague-Dawley rat model of medial meniscal tear-induced osteoarthritis assessed as induction of new extracellular matrix generation at 10 uM administered intra-articularly into operated knee twice per week for 3 consecutive weeks and measured at week 4 by safranin-O/Fast Green staining-based microscopic analysis; type: functional, organism-based

Chain of Transient receptor potential cation channel subfamily V member 1 (Homo sapiens) (Q8NER1 whole entry): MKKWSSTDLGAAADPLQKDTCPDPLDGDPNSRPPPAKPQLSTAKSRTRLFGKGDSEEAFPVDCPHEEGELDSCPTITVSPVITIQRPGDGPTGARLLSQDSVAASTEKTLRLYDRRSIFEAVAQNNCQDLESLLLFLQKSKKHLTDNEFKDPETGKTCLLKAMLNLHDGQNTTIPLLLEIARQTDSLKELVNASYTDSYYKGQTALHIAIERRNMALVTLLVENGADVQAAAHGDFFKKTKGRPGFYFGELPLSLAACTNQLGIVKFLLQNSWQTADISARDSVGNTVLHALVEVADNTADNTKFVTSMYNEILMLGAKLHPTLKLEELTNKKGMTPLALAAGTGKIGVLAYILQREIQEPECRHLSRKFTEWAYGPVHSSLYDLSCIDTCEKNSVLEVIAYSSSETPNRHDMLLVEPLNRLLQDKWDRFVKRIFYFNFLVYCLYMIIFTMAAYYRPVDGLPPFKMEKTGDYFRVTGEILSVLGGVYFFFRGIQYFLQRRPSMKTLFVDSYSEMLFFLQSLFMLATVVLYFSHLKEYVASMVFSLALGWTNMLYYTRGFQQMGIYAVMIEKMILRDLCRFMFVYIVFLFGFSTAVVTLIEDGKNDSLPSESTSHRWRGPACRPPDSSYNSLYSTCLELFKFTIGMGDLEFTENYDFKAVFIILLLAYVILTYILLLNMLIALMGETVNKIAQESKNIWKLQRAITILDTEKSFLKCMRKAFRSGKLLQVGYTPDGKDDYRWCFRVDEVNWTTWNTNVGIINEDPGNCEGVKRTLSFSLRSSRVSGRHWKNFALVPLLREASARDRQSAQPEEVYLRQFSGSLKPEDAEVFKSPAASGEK
T1 sequence (Q9HBA0 whole entry): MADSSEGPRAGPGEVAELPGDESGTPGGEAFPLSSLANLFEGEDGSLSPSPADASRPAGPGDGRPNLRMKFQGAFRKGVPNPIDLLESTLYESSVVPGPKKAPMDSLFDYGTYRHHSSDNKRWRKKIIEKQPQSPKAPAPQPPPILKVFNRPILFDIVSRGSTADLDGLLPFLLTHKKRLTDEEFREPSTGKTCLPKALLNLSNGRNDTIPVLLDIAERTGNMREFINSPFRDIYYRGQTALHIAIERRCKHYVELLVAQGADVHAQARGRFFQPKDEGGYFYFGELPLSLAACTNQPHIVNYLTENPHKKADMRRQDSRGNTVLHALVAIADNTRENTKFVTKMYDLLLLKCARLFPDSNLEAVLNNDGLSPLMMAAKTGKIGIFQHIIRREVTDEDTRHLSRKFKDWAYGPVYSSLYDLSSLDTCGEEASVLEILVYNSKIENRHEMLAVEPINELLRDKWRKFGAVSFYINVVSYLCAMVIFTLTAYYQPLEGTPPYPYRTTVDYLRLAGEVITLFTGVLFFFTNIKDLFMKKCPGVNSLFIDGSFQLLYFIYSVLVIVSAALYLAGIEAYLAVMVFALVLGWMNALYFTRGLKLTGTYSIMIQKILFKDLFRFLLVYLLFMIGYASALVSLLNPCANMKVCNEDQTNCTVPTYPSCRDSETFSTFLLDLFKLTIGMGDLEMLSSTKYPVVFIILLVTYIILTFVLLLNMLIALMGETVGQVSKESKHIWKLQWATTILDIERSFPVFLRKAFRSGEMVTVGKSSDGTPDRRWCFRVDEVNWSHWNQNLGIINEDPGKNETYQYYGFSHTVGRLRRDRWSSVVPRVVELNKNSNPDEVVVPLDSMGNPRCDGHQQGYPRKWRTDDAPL

| SMILES | Activity [1] [%] | Activity [2] [%] | ECmax [4] [nM] | EC50 [5] [nM] | further results |
| --- | --- | --- | --- | --- | --- |
| CN1CCN(c2nc3cc(F)ccc3c(=O)n2-c2ccc(C(F)(F)F)cc2)CC1=O | 1.8 | – | – | – | – |
| CCOC(=O)c1ccc(-n2c(N3CCN(C)CC3)nc3c(Br)cccc3c2=O)cc1 | 7.8 | – | – | – | – |
| CN1CCN(c2nc3c(F)cccc3c(=O)n2-c2ccc(OC(F)(F)F)cc2)CC1 | – | 2.2 | 625 | 280 | solubility [3]: 951 µg/mL (≈ 2250 µM) |
| CCOC(=O)c1ccc(-n2c(N(C)C3CCN(C)C3)nc3c(F)cccc3c2=O)cc1 (configuration not stated) | 0.3 | – | – | – | – |
| CN1CCN(c2nc3c(F)cccc3c(=O)n2-c2ccc(Cc3ccccc3)cc2)CC1 | – | 1.5 | 312 | 670 | solubility [3]: 553 µg/mL (≈ 1290 µM) |
| Cc1ccccc1-n1c(N2CCN(C)CC2)nc2c(Cl)cccc2c1=O | 0.4 | – | – | – | – |
| CN1CCN(c2nc3c(F)cccc3c(=O)n2-c2ccc(Oc3ccc(F)cc3)cc2)CC1.Cl | – | – | – | – | Activity [6]: Non-Toxic; Drug uptake [7]: Active; Activity [8]: Non-Toxic; Drug uptake [9]: Not Active; Activity [10]: Non-Toxic |
| CN1CCN(c2nc3c(F)cccc3c(=O)n2-c2ccc(Oc3ccccc3)cc2)CC1 | – | 0.6 | 39 | 125 | solubility [3]: 745 µg/mL (≈ 1730 µM) |
| CN1CCN(c2nc3c(F)cccc3c(=O)n2-c2ccc(Oc3ccc(F)cc3)cc2)CC1 [listing 1 of 2 here] | – | – | – | 60 | solubility [3]: 743 µg/mL (≈ 1660 µM); Activity (HL-60): Non-Toxic; Activity [11]: Non-Toxic |
| CN1CCN(c2nc3c(F)cccc3c(=O)n2-c2ccc(Oc3ccc(F)cc3)cc2)CC1 [listing 2 of 2 here] | – | 0.6 | 20 | – | Activity (Homo sapiens [12]): Active; Activity (Rattus norvegicus [13]): Dose-dependent effect; Activity (Homo sapiens [14]): Active; Activity (Rattus norvegicus [15]): Dose-dependent effect; Activity (Rattus norvegicus [16]): Dose-dependent effect; Activity (Rattus norvegicus [17]): Dose-dependent effect; Activity (Rattus norvegicus [18]): Active |
| CCOC(=O)c1ccc(-n2c(N3CCN(C)CC3)nc3c(Cl)cccc3c2=O)cc1 | 29.4 | – | – | – | – |
| CCOC(=O)c1ccc(-n2c(N3CCN(C)CC3)nc3c(F)cccc3c2=O)cc1 | – | – | 625 | 920 | – |
| COc1cccc2c(=O)n(-c3ccc(C)cc3)c(N3CCN(C)CC3)nc12 | 1.3 | – | – | – | – |
| CN1CCN(c2nc3ccc(F)cc3c(=O)n2-c2ccc(OC(F)(F)F)cc2)CC1 | – | 5 | 2500 | 2060 | – |
| Cc1cccc(-n2c(N3CCN(C)CC3)nc3c(Cl)cccc3c2=O)c1 | 1.5 | – | – | – | – |
| CN1CCN(c2nc3cccc(F)c3c(=O)n2-c2ccc(OC(F)(F)F)cc2)CC1 | – | 3.7 | 1250 | 1180 | – |
| COc1ccc(-n2c(N3CCNCC3)nc3cc(F)ccc3c2=O)cc1 | 1.8 | – | – | – | – |
| COc1ccc(-n2c(N3CCN(C)CC3)nc3ccccc3c2=O)cc1 | 13.2 | – | – | – | – |
